ChEMBL document CHEMBL1148197, “Three new manzamine alkaloids from a common Indonesian sponge and their activity against infectious and tropical parasitic diseases” (J Nat Prod, 2004)
≈ marks a conversion by molar mass, not a printed value. Calls of active or inactive are those of the source. The rule behind the calls is not given here.

Legend:
Staphylococcus aureus [1] = experiment: Antibacterial activity against methicillin-resistant Staphylococcus aureus; format: functional, organism-based
Cryptococcus neoformans = experiment: […] activity against Cryptococcus neoformans; format: functional, organism-based
Vero [2] = experiment: Cytotoxicity against african green monkey Vero cells at 4.7 ug/mL; format: cell-based; conditions: chlorocebus sabaeus
Staphylococcus aureus [3] = experiment: Antimicrobial activity against Staphylococcus aureus; format: functional, organism-based
[4] = system: Human immunodeficiency virus 1; experiment: Antiviral activity against HIV1 infected in human PBMCs; format: functional, organism-based
[5] = system: Mycobacterium intracellulare; experiment: Antibacterial activity against Mycobacterium intracellular; format: functional, organism-based
Vero [6] = experiment: Cytotoxicity against african green monkey Vero cells; format: cell-based; conditions: chlorocebus sabaeus
Procedure, shortened: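 Vero (African green monkey kidney) cell cytotoxicity, reported in µg/mL. Compounds without cytotoxicity were scored at a tested concentration of 4.7 µg/mL.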

Plasmodium falciparum [7] = experiment: Antimalarial activity against Plasmodium falciparum D6; format: functional, organism-based
Leishmania donovani [8] = experiment: Antileishmanial activity against Leishmania donovani; format: functional, organism-based
[9] = system: Mycobacterium tuberculosis; experiment: Antitubercular activity against Mycobacterium tuberculosis H37Rv; format: functional
Plasmodium falciparum [10] = experiment: Antimalarial activity against chloroquine-resistant Plasmodium falciparum W2; format: functional, organism-based
Plasmodium falciparum [11] = experiment: Antimalarial activity against chloroquine-resistant Plasmodium falciparum W2 at 5 ug/mL; format: functional, organism-based
Leishmania donovani [12] = experiment: Antileishmanial activity against Leishmania donovani at 5 ug/mL; format: functional, organism-based
Plasmodium falciparum [13] = experiment: Antimalarial activity against Plasmodium falciparum D6 at 5 ug/mL; format: functional, organism-based

[O-][N+]1=C(C2=C[C@@]3(O)CC/C=C\CCCCN4CC[C@@H]2[C@]2(CC5/C=C\CCCCN5[C@H]23)C4)c2[nH]c3ccccc3c2CC1 (stereo partly specified)
Activity (Staphylococcus aureus [1]): inactive | Activity (Cryptococcus neoformans): inactive | Activity (Vero [2]): Non-toxic | Activity (Staphylococcus aureus [3]): inactive | Activity [4]: inactive | Activity [5]: inactive

[O-][n+]1ccc2c([nH]c3ccccc32)c1C1=C[C@@]2(O)CC/C=C\CCCCN3CC[C@@H]1[C@]1(C[C@@H]4/C=C\CCCCN4[C@H]12)C3
IC50 (Staphylococcus aureus [1]): 0.4 µg/mL (≈ 0.708 µM) | Activity (Vero [6]): 4.2 µg/mL | IC50 (Cryptococcus neoformans): 1 µg/mL (≈ 1.77 µM) | IC50 (Plasmodium falciparum [7]): 0.011 µg/mL (≈ 0.0195 µM) | IC50 (Staphylococcus aureus [3]): 0.5 µg/mL (≈ 0.885 µM) | IC50 (Leishmania donovani [8]): 1.1 µg/mL (≈ 1.95 µM) | IC90 (Leishmania donovani [8]): 3.8 µg/mL (≈ 6.73 µM) | MIC [9]: 3.9 µg/mL (≈ 6.91 µM) | IC50 (Plasmodium falciparum [10]): 0.013 µg/mL (≈ 0.023 µM) | IC50 [5]: 0.2 µg/mL (≈ 0.354 µM)

O=C1CCCN2[C@@H]3[C@@]45CN6CCCC/C=C\CC[C@@]3(C=C(c3nccc7c3[nH]c3ccccc37)[C@@H]4CC6)O[C@]2(CC1)C5
Activity (Staphylococcus aureus [1]): inactive | Activity (Cryptococcus neoformans): inactive | Activity (Plasmodium falciparum [11]): inactive | Activity (Vero [2]): Non-toxic | IC50 (Plasmodium falciparum [7]): 1.6 µg/mL (≈ 2.84 µM) | Activity (Staphylococcus aureus [3]): inactive | Activity (Leishmania donovani [12]): inactive | Activity (Plasmodium falciparum [13]): inactive | IC50 (Plasmodium falciparum [10]): 3.7 µg/mL (≈ 6.57 µM) | Activity [5]: inactive

O=C1CCCN2[C@@H](CC1)C[C@]13CN4CCCC/C=C\CC[C@](O)(C=C(c5nccc6c5[nH]c5ccc(O)cc56)[C@@H]1CC4)[C@H]23
Activity (Vero [6]): 4.3 µg/mL

Oc1cccc2c1[nH]c1c(C3=C[C@@]4(O)CC/C=C\CCCCN5CC[C@@H]3[C@]3(CC6/C=C\CCCCN6[C@H]34)C5)nccc12 (stereo partly specified)
Activity (Vero [6]): 1.1 µg/mL | IC90 (Leishmania donovani [8]): 11 µg/mL (≈ 19.5 µM) | EC50 [4]: 0.59 µM

O[C@]12C=C(c3nccc4c3[nH]c3ccccc34)C3CCN(CCCC/C=C\CC1)C[C@@]31C[C@]34CC[C@H](CCCN3[C@H]12)O4 (stereo partly specified) [6-Deoxymanzamine X]
IC50 (Staphylococcus aureus [1]): 1.5 µg/mL (≈ 2.66 µM) | Activity (Vero [6]): 4.7 µg/mL | IC50 (Cryptococcus neoformans): 2 µg/mL (≈ 3.54 µM) | IC50 (Staphylococcus aureus [3]): 1.5 µg/mL (≈ 2.66 µM) | MIC [9]: 1.8 µg/mL (≈ 3.19 µM) | IC50 [5]: 6.25 µg/mL (≈ 11.1 µM)

C[C@@H]1[C@H](O)[C@@H](C)/C=C/C=C/C=C/C=C/C=C/C=C/C=C/[C@H](O[C@@H]2O[C@H](C)[C@@H](O)[C@H](N)[C@@H]2O)C[C@@H]2O[C@](O)(C[C@@H](O)C[C@@H](O)[C@H](O)CC[C@@H](O)C[C@@H](O)CC(=O)O[C@H]1C)C[C@H](O)[C@H]2C(=O)O [AMPHOTERICIN B]
IC90 (Leishmania donovani [8]): 0.15 µg/mL (≈ 0.162 µM)

O=CC1=C[C@@]2(O)CC/C=C\CCCCN3CC[C@@H]1[C@]1(C[C@@H]4/C=C\CCCCN4[C@H]12)C3 [IRCINAL]
Activity (Staphylococcus aureus [1]): inactive | Activity (Cryptococcus neoformans): inactive | Activity (Plasmodium falciparum [11]): inactive | Activity (Vero [2]): Non-toxic | Activity (Staphylococcus aureus [3]): inactive | IC50 (Leishmania donovani [8]): 4.6 µg/mL (≈ 11.2 µM) | IC90 (Leishmania donovani [8]): 8.5 µg/mL (≈ 20.7 µM) | EC50 [4]: 6.8 µM | MIC [9]: 30.2 µg/mL (≈ 73.6 µM) | Activity (Plasmodium falciparum [13]): inactive | IC50 [5]: 50 µg/mL (≈ 122 µM)

OC1=C[C@@]2(O)CC/C=C\CCCCN3CC[C@@H]1[C@]1(C[C@@H]4/C=C\CCCCN4[C@H]12)C3 [IRCINOL A]
IC50 (Staphylococcus aureus [1]): 30 µg/mL (≈ 75.3 µM) | Activity (Cryptococcus neoformans): inactive | Activity (Vero [2]): Non-toxic | IC50 (Plasmodium falciparum [7]): 2.4 µg/mL (≈ 6.02 µM) | Activity (Staphylococcus aureus [3]): inactive | IC90 (Leishmania donovani [8]): 0.7 µg/mL (≈ 1.76 µM) | EC50 [4]: 4.3 µM | MIC [9]: 1.9 µg/mL (≈ 4.77 µM) | IC50 (Plasmodium falciparum [10]): 3.1 µg/mL (≈ 7.78 µM) | IC50 [5]: 50 µg/mL (≈ 125 µM)

O[C@]12C=C(c3nccc4c3[nH]c3ccccc34)[C@@H]3CCN(CCCC/C=C\CC1)C[C@@]31C[C@@H]3/C=C\CCCCN3[C@H]12 [MANZAMINE A]
Activity (Vero [6]): 1.2 µg/mL | IC90 (Leishmania donovani [8]): 1.8 µg/mL (≈ 3.28 µM) | EC50 [4]: 4.2 µM

O=C1CCCN2[C@@H](CC1)C[C@]13CN4CCCC/C=C\CC[C@](O)(C=C(c5nccc6c5[nH]c5ccccc56)C1CC4)[C@H]23 (stereo partly specified) [MANZAMINE E]
Activity (Staphylococcus aureus [1]): inactive | Activity (Cryptococcus neoformans): inactive | Activity (Vero [2]): Non-toxic | Activity (Staphylococcus aureus [3]): inactive | IC90 (Leishmania donovani [8]): 6.8 µg/mL (≈ 12 µM) | EC50 [4]: 13.1 µM

O=C1CCCN2[C@@H](CC1)C[C@]13CN4CCCC/C=C\CC[C@](O)(C=C(c5nccc6c5[nH]c5c(O)cccc56)C1CC4)[C@H]23 (stereo partly specified) [MANZAMINE F]
Activity (Staphylococcus aureus [1]): inactive | Activity (Vero [2]): Non-toxic | Activity (Staphylococcus aureus [3]): inactive | IC90 (Leishmania donovani [8]): 7 µg/mL (≈ 12.1 µM) | EC50 [4]: 7.3 µM

O[C@]12C=C(c3nccc4c3[nH]c3ccccc34)[C@@H]3CCN(CCCC/C=C\CC1)C[C@@]31CC/C=C\CCCCN[C@H]12 [MANZAMINE J]
Activity (Staphylococcus aureus [1]): inactive | Activity (Cryptococcus neoformans): inactive | Activity (Vero [2]): Non-toxic | IC50 (Plasmodium falciparum [7]): 1.3 µg/mL (≈ 2.36 µM) | Activity (Staphylococcus aureus [3]): inactive | IC50 (Leishmania donovani [8]): 25 µg/mL (≈ 45.4 µM) | IC90 (Leishmania donovani [8]): 45 µg/mL (≈ 81.7 µM) | MIC [9]: 1.7 µg/mL (≈ 3.09 µM) | IC50 (Plasmodium falciparum [10]): 0.75 µg/mL (≈ 1.36 µM) | IC50 [5]: 15 µg/mL (≈ 27.2 µM)

Oc1ccc2[nH]c3c(C4=C[C@@]5(O)CC/C=C\CCCCN6CC[C@@H]4[C@@]4(C6)C[C@@]67CC[C@@H](CCCN6[C@H]45)O7)nccc3c2c1 [MANZAMINE X]
IC50 (Staphylococcus aureus [1]): 0.75 µg/mL (≈ 1.29 µM) | IC50 (Cryptococcus neoformans): 3 µg/mL (≈ 5.17 µM) | Activity (Vero [2]): Non-toxic | IC50 (Staphylococcus aureus [3]): 1 µg/mL (≈ 1.72 µM) | EC50 [4]: 2.3 µM | IC50 [5]: 1.5 µg/mL (≈ 2.58 µM)

O[C@@H]1CCCN2CC[C@@H]1O[C@@]13CC[C@@H](OC[C@]45CN6CCCC/C=C\CC[C@](O)(C=C(c7nccc8c7[nH]c7ccccc78)[C@@H]4CC6)[C@H]25)[C@@H](O)CCN1[C@@H]1[C@]2(CN4CCCC/C=C\CC[C@]1(O)C=C(c1nccc5c1[nH]c1ccccc15)[C@@H]2CC4)C3 [NEO-KAULUAMINE]
Activity (Staphylococcus aureus [1]): inactive | IC50 (Cryptococcus neoformans): 3 µg/mL (≈ 2.58 µM) | Activity (Vero [2]): Non-toxic | IC50 (Plasmodium falciparum [7]): 1.7 µg/mL (≈ 1.46 µM) | Activity (Staphylococcus aureus [3]): inactive | IC50 (Leishmania donovani [8]): 4.2 µg/mL (≈ 3.61 µM) | IC90 (Leishmania donovani [8]): 8.2 µg/mL (≈ 7.05 µM) | EC50 [4]: 2.3 µM | MIC [9]: 2 µg/mL (≈ 1.72 µM) | IC50 (Plasmodium falciparum [10]): 2.8 µg/mL (≈ 2.41 µM) | IC50 [5]: 3 µg/mL (≈ 2.58 µM)

N=C(N)c1ccc(OCCCCCOc2ccc(C(=N)N)cc2)cc1 [PENTAMIDINE]
IC90 (Leishmania donovani [8]): 10 µg/mL (≈ 29.4 µM)

CO[C@H]1/C=C/O[C@@]2(C)Oc3c(C)c(O)c4c(O)c(c(/C=N/N5CCN(C)CC5)c(O)c4c3C2=O)NC(=O)/C(C)=C\C=C\[C@H](C)[C@H](O)[C@@H](C)[C@@H](O)[C@@H](C)[C@H](OC(C)=O)[C@@H]1C [RIFAMPIN]
MIC [9]: 0.5 µg/mL (≈ 0.608 µM)
